Screening data deposited in PubChem BioAssay by several laboratories.
Rows were chosen to be rich in hits. Some 3% of all compounds tested hit in one or more screens of this group.
Granule exo inh: blocks lytic granule exocytosis | inhibition, % at 10 µM | AID 651702 | TALL-104 LAMP-1 surface exposure, flow cytometry; cells stimulated with thapsigargin and PMA | 360,000 compounds, 0.66% hits;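 active = inhibition above about 55%, limit read from the data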
Apaf-1 inh: blocks human Apaf-1 apoptosome activity; reconstituted apoptosome caspase-3 activity, DEVD-Rh110 fluorescence; inhibition, % at 20 µM; 330,000 compounds, 0.71% hits; active = inhibition of at least 40% at 20 µM;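 note: plate controls were DMSO wells for no effect and DEVD-CHO caspase inhibitor wells for full effect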
Target sequence (O14727 whole entry, looked up): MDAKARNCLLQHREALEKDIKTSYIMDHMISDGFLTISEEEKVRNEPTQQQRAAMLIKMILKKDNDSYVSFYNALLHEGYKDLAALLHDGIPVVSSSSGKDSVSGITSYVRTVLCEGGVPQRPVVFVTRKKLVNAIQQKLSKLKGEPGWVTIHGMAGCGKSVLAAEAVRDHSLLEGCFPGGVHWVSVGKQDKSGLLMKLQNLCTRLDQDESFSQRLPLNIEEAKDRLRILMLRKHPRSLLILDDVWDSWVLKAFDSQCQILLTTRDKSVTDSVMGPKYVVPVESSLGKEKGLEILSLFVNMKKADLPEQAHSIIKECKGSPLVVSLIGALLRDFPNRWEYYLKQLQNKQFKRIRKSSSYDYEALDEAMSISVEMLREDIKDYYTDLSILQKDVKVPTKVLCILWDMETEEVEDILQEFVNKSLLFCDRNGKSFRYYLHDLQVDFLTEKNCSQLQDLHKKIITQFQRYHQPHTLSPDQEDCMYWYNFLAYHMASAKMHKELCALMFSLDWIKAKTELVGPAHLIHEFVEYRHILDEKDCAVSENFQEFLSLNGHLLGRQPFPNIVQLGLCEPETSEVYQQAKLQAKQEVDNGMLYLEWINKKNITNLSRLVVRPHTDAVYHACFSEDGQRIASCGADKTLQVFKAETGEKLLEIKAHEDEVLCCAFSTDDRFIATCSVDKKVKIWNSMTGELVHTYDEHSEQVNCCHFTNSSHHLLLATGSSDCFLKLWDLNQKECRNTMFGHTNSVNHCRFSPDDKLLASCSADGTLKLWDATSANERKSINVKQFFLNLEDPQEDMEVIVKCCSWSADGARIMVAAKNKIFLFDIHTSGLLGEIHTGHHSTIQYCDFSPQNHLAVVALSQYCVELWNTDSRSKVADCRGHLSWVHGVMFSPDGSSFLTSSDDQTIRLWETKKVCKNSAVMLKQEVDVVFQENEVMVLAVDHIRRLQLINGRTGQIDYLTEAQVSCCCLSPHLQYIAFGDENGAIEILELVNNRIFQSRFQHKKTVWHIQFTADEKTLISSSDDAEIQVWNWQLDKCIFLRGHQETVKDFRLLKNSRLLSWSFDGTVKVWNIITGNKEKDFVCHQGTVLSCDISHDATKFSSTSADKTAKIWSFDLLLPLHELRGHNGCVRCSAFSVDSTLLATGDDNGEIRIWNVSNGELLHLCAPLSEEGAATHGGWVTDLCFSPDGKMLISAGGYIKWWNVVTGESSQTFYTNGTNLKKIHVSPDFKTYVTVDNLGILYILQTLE
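Assay system: Apoptosome proteins | Medium: pH 7.5 Hepes buffer with CHAPS, BSA, DTT | Also added: Cytochrome c and DEVD-Rh110 substrate | Times: 30 min plus 50 min, RT | Detection: Rhodamine 110 fluorescence at Ex 480/Em 540 nm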
iPSC survival up: enhancers of human iPSC single-cell survival; survival enhancement, % at 20 µM; 360,000 compounds, 0.044% hits; AID 602274; hiPSC single-cell survival, ATPlite luminescence; 100% = ROCK inhibitor wells, 0% = DMSO; in the data active = survival enhancement above about 18%;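 note: cells exposed to compounds for 16 hours before the ATP read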
MIN6 prolif: induces beta-cell replication in MIN6 cells; proliferation, % at 10 µM; MIN6 cells proliferation, ATPlite luminescence, 48 h; cells starved in 0.2% serum; 100% = growth in 10% serum; AID 2380; 330,000 compounds, 0.29% hits;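 active = compounds whose signal lies at least 3.5 SD above the mean of all wells on their plate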;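 note: 0% = DMSO-treated cells in low-serum medium and 100% = 10% serum control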
MPTP block: blocks calcium-induced mitochondrial swelling | inhibition, % at 10 µM | 360,000 compounds, 1.4% hits | AID 602449 | isolated mouse mitochondria, Ca2+ swelling absorbance, 30 min;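 active = inhibition of 50% or more, scaled per plate between neutral and stimulator controls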;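 note: 0% = DMSO wells given calcium and 100% = 1 mM EGTA wells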
UBC13 inh: human UBC13 polyubiquitination inhibition | UBC13 polyubiquitin chain formation, TR-FRET | inhibition, % at 20 µM | 330,000 compounds, 0.47% hits | AID 485273; in the data active = inhibition above about 45%, passing the limit was not always enough
Rh123 counter: membrane potential counter-screen of mitochondrial pore inhibitors; AID 624504; shares compounds with MPTP block; inhibition, % at 10 µM; isolated mitochondria, Rhodamine 123 fluorescence; 5,000 compounds, 78% hits; in the data active = inhibition above about 22%;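 note: 0% = DMSO vehicle and 100% = positive control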
* hit, by the source's call; u = inconclusive; x = no result given.

SMILES	Granule exo inh	Apaf-1 inh	iPSC survival up	MIN6 prolif	MPTP block	UBC13 inh	Rh123 counter
O=c1[nH]c2ccc(NC(=S)Nc3ccc(Cl)cc3)cc2[nH]1	-2	3	0	-4	56*	-11	103*
Cc1ccc(S(=O)(=O)NC(C)C(=O)OCC(=O)Nc2sccc2C(N)=O)cc1 (stereo not drawn)	9	x	2	x	0	x	x
O=C(N/N=C1/CC2C=CCC12)c1cccs1 (stereo not drawn)	-1	2	0	0	0	-2	x
O=C(c1cc(COc2c(F)cccc2F)on1)N1CC[C@@H]2CCCC[C@H]2C1	-4	x	2	x	0	x	x
O=C(Nc1ccncc1)C1CCN(S(=O)(=O)c2ccc(Cl)cc2)CC1	-5	5	1	0	-2	-3	x
Cc1ccc(NC(=S)NCc2ccc(Cl)cc2)c(OC(F)F)c1	-3	7	0	-7	62*	4	97*
Cc1ccc(C(=O)N2CCN(c3ncnc4c(C)csc34)CC2)cc1	-3	-1	0	-4	34	0	x
Cc1ccc(/C=C/C(=O)Nc2ccc(Oc3ccccc3)cc2)o1	14	x	-1	x	17	x	x
Nn1c(-c2ccc(F)cc2)nc2ccccc2c1=O	24	2	-1	3	-1	-2	x
Cc1cccc(NC(=O)C(C)Sc2ncnc3sccc23)c1 (stereo not drawn)	2	x	-2	x	1	x	x
CCN(c1ccccc1)S(=O)(=O)c1ccc(C(=O)NC2CCN(Cc3ccccc3)CC2)cc1	7	19	-1	-6	66*	27	64*
C=CCNC(=S)NNC(=O)CSc1nc2ccccc2s1	-3	3	0	-2	2	-1	x
COc1ccc(NS(=O)(=O)c2ccc(-c3coc(C)n3)cc2)cc1OC	0	-5	0	-7	98*	-3	83*
O=C(NC(c1cccnc1)C(F)(F)F)c1cc(COc2ccc3c(c2)CCCC3)on1 (stereo not drawn)	7	17	0	-7	100*	13	86*
CCCCN1CC(N2CCN(C(=O)c3ccco3)CC2)CS1(=O)=O (stereo not drawn)	2	x	2	x	0	x	x
Fc1ccc2[nH]c3c(N4CCN(c5ccccc5)CC4)ncnc3c2c1	52	22	2	-5	98*	-1	112*
COC(=O)c1c(C)oc2ccc(NS(=O)(=O)c3cccs3)cc12	1	1	-2	-3	92*	5	57*
O=C(c1ccc(Cn2cnnn2)cc1)N1CCCC(Nc2ccc(F)c(F)c2)C1 (stereo not drawn)	0	-6	1	-2	-1	7	x
CCOc1ccc(-c2csc(/C(C#N)=C\c3ccc(O)c([N+](=O)[O-])c3)n2)cc1	32	15	-3	0	73*	-111	70*
O=C1C2CCCN2C(=S)N1c1cc(Cl)ccc1Cl (stereo not drawn)	11	4	0	-1	0	2	x
CCC(CC)C(=O)Nc1cccc(S(=O)(=O)c2cccc(NC(=O)C(CC)CC)c2)c1	1	11	0	-2	58*	-24	36*
Cc1ccc(S(=O)(=O)N(CC(=O)Nc2ccc(Cl)c([N+](=O)[O-])c2)C2CCCCC2)cc1	1	0	2	0	91*	-1	81*
COc1ccc(S(=O)(=O)CCC(=O)N2CCN(c3ccc(C(C)=O)cc3)CC2)cc1	0	-4	0	1	-2	-3	x
CN(C)N1C(N)=C(C#N)C(c2ccc(Br)cc2)C2=C1CC(C)(C)CC2=O (stereo not drawn)	6	5	0	-2	1	1	x
O=C(c1ccc(Cl)c(S(=O)(=O)N2CCc3ccccc32)c1)N1CCN(c2ccccc2O)CC1	0	10	-3	-7	1	-7	x
SMILES	Granule exo inh	Apaf-1 inh	iPSC survival up	MIN6 prolif	MPTP block	UBC13 inh	Rh123 counter
O=C(CN1CCN(Cc2ccc(F)cc2Cl)C1=O)NCCCN1CCOCC1	-6	-4	0	0	-2	-6	x
COc1ccc(NC(=O)c2c(Nc3ccccc3)sc(C(=O)c3ccc(F)cc3)c2N)cc1	-1	3	0	-6	92*	-15	83*
O=c1[nH]c(=O)n(Cc2ccco2)c2c1C(C(F)(F)F)(C(F)(F)F)N=C(CCC1CCCCC1)N2	3	30	0	-6	70*	-1	90*
COc1ccc(NC(=O)CN(C)C(=O)c2ccccc2Sc2ncnc3sc(C)c(C)c23)cc1	-4	13	0	0	-1	0	x
O=C(Nc1cccc(C(F)(F)F)c1)Nc1ccc(N2CCCC2)c(S(=O)(=O)Nc2ccccc2Cl)c1	9	13	-2	-6	94*	-20	41*
CCc1ccccc1NC(=O)C1C2C=CC(O2)C1C(=O)O (stereo not drawn)	-10	-1	-1	-2	-1	u	x
CN(C(=O)c1ccc(NC(=O)Cc2ccc([N+](=O)[O-])cc2)cc1)C1CCCC1	-1	19	0	-3	4	-5	x
NS(=O)(=O)c1ccc(CNC(=S)Nc2ccc(F)c(Cl)c2)cc1	12	-3	-1	0	1	6	x
Fc1ccc(COc2ccc(C(=S)N3CCCC3)cc2)cc1	-4	14	0	-2	-2	2	x
CCOc1cccc(CN2CCCC(N3CCc4ccccc4C3)C2)c1O (stereo not drawn)	-2	-5	0	0	0	11	x
O=C(/C(=N\Nc1ccc([N+](=O)[O-])cc1)Sc1nnnn1-c1ccccc1)c1ccccc1	-3	10	1	-5	94*	-21	90*
CC(C)N(C(=S)Nc1cccc(C(F)(F)F)c1)C(C)c1ccccn1 (stereo not drawn)	-2	2	2	1	92*	-12	83*
Cc1cc(C)nc(SCC(=O)N/N=C/C=C/c2ccccc2)n1	-2	1	1	0	3	-16	x
COc1ccc2oc(=O)c(C(=O)Nc3ccccc3O)cc2c1	-3	-5	-1	-4	2	-9	x
CC1CC2CCCC(O)=C2C(=O)O1 (stereo not drawn)	-2	x	-1	x	0	x	x
CC(C)COC(=O)NCC12C=CC(O1)C1C(=O)N(c3ccc(Cl)cc3)C(=O)C12 (stereo not drawn)	91*	6	-2	-1	85*	0	9
O=C(N/N=C\c1cc(Br)ccc1O)c1ccc(S(=O)(=O)N2CCCCC2)cc1	-3	-15	-1	-4	66*	10	53*
Cc1cc(NC(=O)CSc2nc(-c3ccc(Cl)cc3)cs2)no1	-2	1	-2	-3	5	-2	x
CCOC(=O)/C=C/C(=O)Nc1cc(S(=O)(=O)Nc2ccc(OC)cc2)ccc1N1CCOCC1	7	7	0	-7	57*	-6	70*
COc1ccc(N(C(=O)c2ccco2)C(C(=O)NC2CCCC2)c2cccs2)cc1OC (stereo not drawn)	1	-7	2	-2	-2	2	x
